ChEMBL document CHEMBL1121400, “Quantitative structure--activity correlations of rifamycins as inhibitors of viral RNA-directed DNA polymerase and mammalian alpha and beta DNA polymerases” (J Med Chem, 1980)

Columns and labels:
[1] = target: DNA polymerase beta (Mus musculus) (UniProt Q8K409); experiment: The logarithm of the reciprocal of the concentration which produces 50% inhibition of mammalian beta DNA polymerase.
Procedure, shortened: (§1)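 Mammalian α or β DNA polymerase in 100 µL reaction: enzyme in 50% glycerol, 1 mM DTT, 0.5 M KCl, Tris-HCl pH 7.5; Me2SO compound; cocktail with MnCl2, NaF, [3H]dGTP, poly(2'-O-methylC)·d(pG)12-18 template. Compound added first, then enzyme, then cocktail; 45 min at 37 °C. Product radioactivity, background-corrected against Me2SO controls; 50% concentration from triplicate five-dose curves, 10^-3–10^-7 M, expressed as log(1/C).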

[2] = The logarithm of the reciprocal of the concentration which produces 50% inhibition of mammalian alpha DNA polymerase.; procedure, shortened: as §1
[3] = Ability to inhibit mouse alpha DNA polymerase
Procedure, shortened: (§2)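 Enzyme in 50% glycerol, 1 mM dithiothreitol, 0.5 M KCl and 50 mM Tris-HCl pH 7.5 was premixed with inhibitor in 100% Me2SO and held on ice 10 min. Cocktail (MnCl2, KCl, NaF, BSA, [3H]dGTP, poly(2'-O-methylcytidylic acid)·d(pG)12-18) was then added. Incubation was 45 min at 37 °C.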

Gag-Pol polyprotein = Gag-Pol polyprotein (Woolly monkey sarcoma virus, UniProt P03359); experiment: Ability to inhibit simian sarcoma virus reverse transcriptase
Procedure, shortened: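 Purified SSV-1 RNA-dependent DNA polymerase from 71 AP1 culture fluids, in 20% glycerol, 1 mM dithiothreitol, 1 mg/mL BSA and 50 mM Tris-HCl pH 7.5, was held 10 min on ice with inhibitor in Me2SO. Mn2+/[3H]dGTP cocktail with poly(2'-O-methylcytidylic acid)·d(pG)12-18 template was added, then 45 min at 37 °C. Background-corrected triplicate dose series; the 50% inhibition concentration was extrapolated.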

DNA polymerase beta = DNA polymerase beta (Mus musculus, UniProt Q8K409); experiment: Ability to inhibit mouse beta DNA polymerase; procedure, shortened: as §2
[4] = target: Gag-Pol polyprotein (Woolly monkey sarcoma virus) (UniProt P03359); experiment: Inhibition of simian sarcoma virus reverse transcriptase
Procedure, shortened: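 SSV-1 RNA-dependent DNA polymerase purified from tissue culture fluid of 71 AP1 cells. 50 µL reaction containing 20% glycerol, 1 mM DTT, BSA, Tris-HCl pH 7.5, MnCl2, KCl, NaF, [3H]dGTP and poly(2'-O-methylC)·d(pG)12-18. Compound in Me2SO is mixed with enzyme on ice for 10 min before the cocktail is added, then incubated 45 min at 37 °C. Radioactivity in product; 50% inhibitory concentration from triplicate dose–response curves spanning 10^-3 to 10^-7 M.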

[5] = Partition coefficient (logP); details: octanol/water

Chain of Gag-Pol polyprotein (Woolly monkey sarcoma virus) (P03359 whole entry): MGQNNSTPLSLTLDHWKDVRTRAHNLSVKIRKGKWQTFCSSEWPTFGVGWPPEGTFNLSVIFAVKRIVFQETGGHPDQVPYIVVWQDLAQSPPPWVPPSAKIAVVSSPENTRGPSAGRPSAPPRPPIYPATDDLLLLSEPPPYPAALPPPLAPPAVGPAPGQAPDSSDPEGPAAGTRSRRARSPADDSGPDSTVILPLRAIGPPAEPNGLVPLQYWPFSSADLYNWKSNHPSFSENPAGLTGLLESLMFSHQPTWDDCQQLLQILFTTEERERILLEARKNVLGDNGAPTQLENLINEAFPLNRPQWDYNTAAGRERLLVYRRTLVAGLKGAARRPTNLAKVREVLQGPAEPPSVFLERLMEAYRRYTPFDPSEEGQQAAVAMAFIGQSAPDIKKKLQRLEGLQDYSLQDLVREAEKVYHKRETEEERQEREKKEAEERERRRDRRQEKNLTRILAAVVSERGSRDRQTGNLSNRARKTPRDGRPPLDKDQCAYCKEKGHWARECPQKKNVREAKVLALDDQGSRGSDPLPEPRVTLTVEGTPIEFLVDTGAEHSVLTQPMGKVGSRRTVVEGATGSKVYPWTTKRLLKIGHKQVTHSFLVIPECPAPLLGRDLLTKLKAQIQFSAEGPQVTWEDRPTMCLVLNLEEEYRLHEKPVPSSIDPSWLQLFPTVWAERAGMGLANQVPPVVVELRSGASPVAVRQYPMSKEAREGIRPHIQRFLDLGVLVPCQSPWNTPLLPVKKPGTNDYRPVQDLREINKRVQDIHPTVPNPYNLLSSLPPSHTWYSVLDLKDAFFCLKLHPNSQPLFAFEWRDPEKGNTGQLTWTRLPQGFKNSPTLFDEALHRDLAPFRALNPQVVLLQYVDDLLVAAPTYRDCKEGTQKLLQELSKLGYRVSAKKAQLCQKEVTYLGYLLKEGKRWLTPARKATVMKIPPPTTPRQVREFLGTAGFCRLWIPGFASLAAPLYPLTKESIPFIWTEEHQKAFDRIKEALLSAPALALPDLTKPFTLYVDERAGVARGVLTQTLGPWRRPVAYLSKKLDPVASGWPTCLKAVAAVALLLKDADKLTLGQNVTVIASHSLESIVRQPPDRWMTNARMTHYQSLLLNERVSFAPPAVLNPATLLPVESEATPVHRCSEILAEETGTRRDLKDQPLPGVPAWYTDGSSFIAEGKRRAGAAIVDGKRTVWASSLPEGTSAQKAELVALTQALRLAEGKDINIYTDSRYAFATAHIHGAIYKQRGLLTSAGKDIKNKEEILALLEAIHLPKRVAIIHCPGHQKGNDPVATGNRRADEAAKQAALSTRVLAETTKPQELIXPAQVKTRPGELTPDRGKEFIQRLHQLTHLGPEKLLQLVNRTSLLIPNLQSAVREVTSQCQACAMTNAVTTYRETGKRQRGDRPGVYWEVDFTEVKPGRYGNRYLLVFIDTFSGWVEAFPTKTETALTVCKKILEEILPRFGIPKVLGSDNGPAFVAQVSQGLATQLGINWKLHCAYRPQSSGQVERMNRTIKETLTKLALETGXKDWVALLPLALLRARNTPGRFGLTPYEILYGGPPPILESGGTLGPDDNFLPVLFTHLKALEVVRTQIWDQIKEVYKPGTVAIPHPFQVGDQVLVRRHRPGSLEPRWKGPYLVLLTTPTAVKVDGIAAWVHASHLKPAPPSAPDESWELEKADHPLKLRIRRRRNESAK
Chain of Gag-Pol polyprotein (P03359 642-1310 limits assumed): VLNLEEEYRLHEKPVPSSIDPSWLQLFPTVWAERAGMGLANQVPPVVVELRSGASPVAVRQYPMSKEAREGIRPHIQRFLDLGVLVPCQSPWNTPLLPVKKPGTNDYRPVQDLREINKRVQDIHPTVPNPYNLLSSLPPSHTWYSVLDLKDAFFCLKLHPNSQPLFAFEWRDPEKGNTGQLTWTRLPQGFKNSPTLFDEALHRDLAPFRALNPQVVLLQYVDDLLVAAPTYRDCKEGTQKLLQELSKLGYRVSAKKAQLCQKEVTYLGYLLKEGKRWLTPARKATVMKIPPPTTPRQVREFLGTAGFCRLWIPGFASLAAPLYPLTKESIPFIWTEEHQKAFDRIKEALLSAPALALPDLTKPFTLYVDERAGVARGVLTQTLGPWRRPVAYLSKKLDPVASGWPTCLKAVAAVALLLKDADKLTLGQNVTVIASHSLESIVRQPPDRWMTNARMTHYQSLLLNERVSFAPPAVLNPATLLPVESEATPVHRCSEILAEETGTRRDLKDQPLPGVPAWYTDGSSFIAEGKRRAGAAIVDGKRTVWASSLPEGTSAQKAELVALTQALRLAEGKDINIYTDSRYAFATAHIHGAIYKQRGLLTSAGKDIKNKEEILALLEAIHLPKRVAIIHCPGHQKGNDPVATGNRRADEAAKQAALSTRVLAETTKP

| Structure (SMILES) | Log 1/C [1] | Log 1/C [2] | IC50 [3] [M l-1] | IC50 (Gag-Pol polyprotein; read-out: IC50) [µM] | IC50 (DNA polymerase beta; read-out: IC50) [µM] | Log 1/C [4] | logP ([5]; logP) | logP [5] | IC50 (Gag-Pol polyprotein) [M l-1] | IC50 (DNA polymerase beta) [M l-1] |
| --- | --- | --- | --- | --- | --- | --- | --- | --- | --- | --- |
| COC1/C=C/OC2(C)Oc3c(C)c(O)c4c(O)c(c(/C=N/N5C(C)CN(Cc6ccccc6)CC5C)cc4c3C2=O)NC(=O)/C(C)=C\C=C\C(C)C(O)C(C)C(O)C(C)C(OC(C)=O)C1C (configuration not stated) | 4.68 | 4.42 | 0.000038 | 12.5 | 21 | 4.9 | 4.28 |  |  |  |
| CCCCCCCCO/N=C/c1cc2c3c4c(C)c(O)c2c(O)c1NC(=O)/C(C)=C\C=C\C(C)C(O)C(C)C(O)C(C)C(OC(C)=O)C(C)C(OC)/C=C/OC(C)(O4)C3=O (configuration not stated) | 4.89 | 4.94 | 0.000015 | 1 | 13 | 6 | 5.2 |  |  |  |
| COC1/C=C/OC2(C)Oc3c(C)c(O)c4c(O)c(c(/C=N/Nc5ccc([N+](=O)[O-])cc5[N+](=O)[O-])cc4c3C2=O)NC(=O)/C(C)=C\C=C\C(C)C(O)C(C)C(O)C(C)C(OC(C)=O)C1C (configuration not stated) | 4.3 | 4.35 | 0.000045 | 5.4 | 50 | 5.26 | 3.81 |  |  |  |
| COC1/C=C/OC2(C)Oc3c(C)c(O)c4c(O)c(c(/C=N/N5C(C)CN(Cc6ccc(C#N)cc6)CC5C)cc4c3C2=O)NC(=O)/C(C)=C\C=C\C(C)C(O)C(C)C(O)C(C)C(OC(C)=O)C1C (configuration not stated) | 4.66 | 4.33 | 0.000047 | 16 | 22 | 4.8 | 3.71 |  |  |  |
| CCCCCCCCN(CCCCCCCC)/N=C/c1cc2c3c4c(C)c(O)c2c(O)c1NC(=O)/C(C)=C\C=C\C(C)C(O)C(C)C(O)C(C)C(OC(C)=O)C(C)C(OC)/C=C/OC(C)(O4)C3=O (stereo in doubt; 8) [listing 1 of 2 here] |  |  | 0.000024 | 3.2 | 7.4 |  |  | 3.62 |  |  |
| COC1/C=C/OC2(C)Oc3c(C)c(O)c4c(O)c(c(/C=N/OC(c5ccccc5)c5ccccc5)cc4c3C2=O)NC(=O)/C(C)=C\C=C\C(C)C(O)C(C)C(O)C(C)C(OC(C)=O)C1C (configuration not stated) | 5 | 4.62 | 0.000024 | 2.5 | 10 | 5.6 | 4.96 |  |  |  |
| COC1/C=C/OC2(C)Oc3c(C)c(O)c4c(O)c(c(/C=N/N5CCCCCCCCCCCCCCC5)cc4c3C2=O)NC(=O)/C(C)=C\C=C\C(C)C(O)C(C)C(O)C(C)C(OC(C)=O)C1C (stereo in doubt; 31) |  |  |  |  |  |  |  | 5.55 |  |  |
| CCCCCN(CCCCC)/N=C/c1cc2c3c4c(C)c(O)c2c(O)c1NC(=O)/C(C)=C\C=C\C(C)C(O)C(C)C(O)C(C)C(OC(C)=O)C(C)C(OC)/C=C/OC(C)(O4)C3=O (configuration not stated) | 4.32 | 4.36 | 0.000043 | 4.4 | 48 | 5.36 | 3.47 |  |  |  |
| CCCCN(CCCC)/N=C/c1cc2c3c4c(C)c(O)c2c(O)c1NC(=O)/C(C)=C\C=C\C(C)C(O)C(C)C(O)C(C)C(OC(C)=O)C(C)C(OC)/C=C/OC(C)(O4)C3=O (configuration not stated) |  |  |  |  |  |  | 3.66 |  |  |  |
| COC1/C=C/OC2(C)Oc3c(C)c(O)c4c(O)c(ccc4c3C2=O)NC(=O)/C(C)=C\C=C\C(C)C(O)C(C)C(O)C(C)C(OC(C)=O)C1C (configuration not stated) | 2.96 | 3.12 | 0.00076 |  |  | 3.43 | 0.78 |  | 0.00037 | 0.0011 |
| COC1/C=C/OC2(C)Oc3c(C)c(O)c4c(O)c(c(/C=N/NC5CCCCCCCCCCCCCC5)cc4c3C2=O)NC(=O)/C(C)=C\C=C\C(C)C(O)C(C)C(O)C(C)C(OC(C)=O)C1C (configuration not stated) | 4.82 | 4.94 | 0.0000115 | 0.85 | 15 | 6.07 | 6.78 |  |  |  |
| COC1/C=C/OC2(C)Oc3c(C)c(O)c4c(O)c(c(/C=N/N5CCN(N)CC5)cc4c3C2=O)NC(=O)/C(C)=C\C=C\C(C)C(O)C(C)C(O)C(C)C(OC(C)=O)C1C (configuration not stated) | 4.8 | 3.78 | 0.000165 | 25 | 16 | 4.6 | 2 |  |  |  |
| COC1/C=C/OC2(C)Oc3c(C)c(O)c4c(O)c(c(/C=N/N5C(C)CC(Cc6ccccc6)CC5C)cc4c3C2=O)NC(=O)/C(C)=C\C=C\C(C)C(O)C(C)C(O)C(C)C(OC(C)=O)C1C (configuration not stated) |  |  |  |  |  |  | 6.3 |  |  |  |
| COC1/C=C/OC2(C)Oc3c(C)c(O)c4c(O)c(c(/C=N/N5CCCCCCCC5)cc4c3C2=O)NC(=O)/C(C)=C\C=C\C(C)C(O)C(C)C(O)C(C)C(OC(C)=O)C1C (configuration not stated) |  |  |  |  |  |  | 3.45 |  |  |  |
| COC1/C=C/OC2(C)Oc3c(C)c(O)c4c(O)c(c(/C=N/N5CCCCCCCCCCCC5)cc4c3C2=O)NC(=O)/C(C)=C\C=C\C(C)C(O)C(C)C(O)C(C)C(OC(C)=O)C1C (stereo in doubt; 30) |  |  |  |  |  |  |  | 4.65 |  |  |
| COC1/C=C/OC2(C)Oc3c(C)c(O)c4c(O)c(c(/C=N/N5CCCCCC5)cc4c3C2=O)NC(=O)/C(C)=C\C=C\C(C)C(O)C(C)C(O)C(C)C(OC(C)=O)C1C (configuration not stated) |  |  |  |  |  |  | 2.75 |  |  |  |
| COC1/C=C/OC2(C)Oc3c(C)c(O)c4c(O)c(c(/C=N/N5CCCCC5)cc4c3C2=O)NC(=O)/C(C)=C\C=C\C(C)C(O)C(C)C(O)C(C)C(OC(C)=O)C1C (configuration not stated) |  |  |  |  |  |  | 2.35 |  |  |  |
| NN1CCNCC1 |  |  |  |  |  |  | -0.29 |  |  |  |
| CCCN(CCC)/N=C/c1cc2c3c4c(C)c(O)c2c(O)c1NC(=O)/C(C)=C\C=C\C(C)C(O)C(C)C(O)C(C)C(OC(C)=O)C(C)C(OC)/C=C/OC(C)(O4)C3=O (configuration not stated) | 4.35 | 4.19 | 0.00006500000000000002 | 13.5 | 45 | 4.87 | 3.85 |  |  |  |
| COC1/C=C/OC2(C)Oc3c(C)c(O)c4c(O)c(c(/C=N/N5CCN(C)CC5)cc4c3C2=O)NC(=O)/C(C)=C\C=C\C(C)C(O)C(C)C(O)C(C)C(OC(C)=O)C1C (configuration not stated) |  |  | 0.00034 | 42 |  |  |  |  |  | 0.00015 |
| COC1/C=C/OC2(C)Oc3c(C)c(O)c4c(O)c(c(/C=N/N5CCCCCCCCCCCCCCC5)cc4c3C2=O)NC(=O)/C(C)=C\C=C\C(C)C(O)C(C)C(O)C(C)C(OC(C)=O)C1C (stereo in doubt; 18) [listing 1 of 2 here] |  |  | 0.000025 | 6.5 | 22 |  | 6.05 |  |  |  |
| COC1/C=C/OC2(C)Oc3c(C)c(O)c4c(O)c(c(/C=N/N5CCCCCCC5)cc4c3C2=O)NC(=O)/C(C)=C\C=C\C(C)C(O)C(C)C(O)C(C)C(OC(C)=O)C1C (configuration not stated) |  |  |  |  |  |  | 3.1 |  |  |  |
| COC1/C=C/OC2(C)Oc3c(C)c(O)c4c(O)c(c(/C=N/N5CCCCCCCCCCCC5)cc4c3C2=O)NC(=O)/C(C)=C\C=C\C(C)C(O)C(C)C(O)C(C)C(OC(C)=O)C1C (stereo in doubt; 17) [listing 1 of 2 here] |  |  | 0.000024 | 3.3 | 19 |  | 4.75 |  |  |  |
| CCCCCCCCN(CCCCCCCC)/N=C/c1cc2c3c4c(C)c(O)c2c(O)c1NC(=O)/C(C)=C\C=C\C(C)C(O)C(C)C(O)C(C)C(OC(C)=O)C(C)C(OC)/C=C/OC(C)(O4)C3=O (stereo in doubt; 35) |  |  |  |  |  |  | 3.6 |  |  |  |
| CCCCCCCCN(CCCCCCCC)/N=C/c1cc2c3c4c(C)c(O)c2c(O)c1NC(=O)/C(C)=C\C=C\C(C)C(O)C(C)C(O)C(C)C(OC(C)=O)C(C)C(OC)/C=C/OC(C)(O4)C3=O (stereo in doubt; 8) [listing 2 of 2 here] | 5.13 | 4.62 |  |  |  | 5.49 |  |  |  |  |
| COC1/C=C/OC2(C)Oc3c(C)c(O)c4c(O)c(c(/C=N/N5CCN(Cc6ccccc6)CC5)cc4c3C2=O)NC(=O)/C(C)=C\C=C\C(C)C(O)C(C)C(O)C(C)C(OC(C)=O)C1C (configuration not stated) |  |  |  |  |  |  | 3.36 |  |  |  |
| COC1/C=C/OC2(C)Oc3c(C)c(O)c4c(O)c(c(/C=N/N5CCCCCCCCCCCC5)cc4c3C2=O)NC(=O)/C(C)=C\C=C\C(C)C(O)C(C)C(O)C(C)C(OC(C)=O)C1C (stereo in doubt; 17) [listing 2 of 2 here] | 4.72 | 4.62 |  |  |  | 5.48 |  |  |  |  |
| COC1/C=C/OC2(C)Oc3c(C)c(O)c4c(O)c(c(/C=N/N5CCNCC5)cc4c3C2=O)NC(=O)/C(C)=C\C=C\C(C)C(O)C(C)C(O)C(C)C(OC(C)=O)C1C (configuration not stated) |  |  |  |  |  |  | 1.12 |  |  |  |
| CCCCCCN(CCCCCC)/N=C/c1cc2c3c4c(C)c(O)c2c(O)c1NC(=O)/C(C)=C\C=C\C(C)C(O)C(C)C(O)C(C)C(OC(C)=O)C(C)C(OC)/C=C/OC(C)(O4)C3=O (configuration not stated) |  |  |  |  |  |  | 3.51 |  |  |  |
| COC1/C=C/OC2(C)Oc3c(C)c(O)c4c(O)c(c(/C=N/N5CCCCCCCCCCCCCCC5)cc4c3C2=O)NC(=O)/C(C)=C\C=C\C(C)C(O)C(C)C(O)C(C)C(OC(C)=O)C1C (stereo in doubt; 18) [listing 2 of 2 here] | 4.66 | 4.6 |  |  |  | 5.19 |  |  |  |  |
